According to ChEMBL document CHEMBL1149096 (J Med Chem, 2004):
Values joined by “and” are separate entries in the source; they are usually repeats but may differ in a detail not shown here. Equal entries are not always repeated. Active and inactive are the calls of the source.

Experiments:
Mu-type opioid receptor [1] = target: T1, Mu-type opioid receptor (Rattus norvegicus, UniProt P33535); assay: Binding affinity at Opioid receptor mu 1 by displacement of [3H]DAMGO in rat brain membrane; format: cell membranes
T1 sequence (P33535 whole entry): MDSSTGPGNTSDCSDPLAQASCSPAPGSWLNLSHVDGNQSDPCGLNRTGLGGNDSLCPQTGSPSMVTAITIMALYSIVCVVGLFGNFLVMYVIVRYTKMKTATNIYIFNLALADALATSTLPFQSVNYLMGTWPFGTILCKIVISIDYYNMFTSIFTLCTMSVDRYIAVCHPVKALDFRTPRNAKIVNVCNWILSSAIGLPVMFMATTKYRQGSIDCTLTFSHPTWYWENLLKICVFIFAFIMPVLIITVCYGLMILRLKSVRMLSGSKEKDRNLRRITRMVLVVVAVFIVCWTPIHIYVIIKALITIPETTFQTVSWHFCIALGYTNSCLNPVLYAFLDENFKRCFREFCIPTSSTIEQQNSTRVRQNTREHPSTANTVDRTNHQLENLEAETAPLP

[2] = target: T2, Kappa-type opioid receptor (Cavia porcellus, UniProt P41144); assay: Binding affinity at Opioid receptor kappa 1 by displacement of [3H]U-69593 in guinea pig brain membranes; format: cell membranes, Membrane
T2 sequence (P41144 whole entry): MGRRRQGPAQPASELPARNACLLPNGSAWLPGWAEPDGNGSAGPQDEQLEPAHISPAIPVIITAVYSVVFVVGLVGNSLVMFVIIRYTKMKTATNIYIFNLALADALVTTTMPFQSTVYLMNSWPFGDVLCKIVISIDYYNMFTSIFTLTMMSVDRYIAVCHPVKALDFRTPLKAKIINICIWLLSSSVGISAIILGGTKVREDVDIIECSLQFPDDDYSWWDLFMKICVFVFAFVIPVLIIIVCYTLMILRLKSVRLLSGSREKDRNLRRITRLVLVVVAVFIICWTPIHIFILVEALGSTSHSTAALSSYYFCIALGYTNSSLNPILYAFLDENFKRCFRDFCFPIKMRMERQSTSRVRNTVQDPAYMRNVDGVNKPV

Cavia porcellus [3] = species on record: Cavia porcellus; assay: Selectivity given as ratio of kappa receptor to delta receptor
[4] = target: Delta-type opioid receptor (Rattus norvegicus, UniProt P33533); assay: Binding affinity at opioid receptor delta 1 by displacement of [3H]DADLE in rat brain membrane; format: cell membranes
Chain of Delta-type opioid receptor (P33533 whole entry): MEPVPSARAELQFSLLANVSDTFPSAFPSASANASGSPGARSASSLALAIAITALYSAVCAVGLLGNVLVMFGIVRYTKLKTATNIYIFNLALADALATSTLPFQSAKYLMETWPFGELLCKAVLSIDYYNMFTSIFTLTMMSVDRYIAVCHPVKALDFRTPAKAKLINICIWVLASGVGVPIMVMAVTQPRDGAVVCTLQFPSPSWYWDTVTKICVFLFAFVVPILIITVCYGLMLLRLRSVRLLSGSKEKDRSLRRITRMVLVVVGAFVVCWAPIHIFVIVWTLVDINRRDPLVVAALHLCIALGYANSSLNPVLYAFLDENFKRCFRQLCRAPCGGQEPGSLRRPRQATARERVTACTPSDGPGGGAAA

[5] = target: Opioid receptors; mu & delta (Rattus norvegicus) (UniProt P33533+P33535); assay: Selectivity given as ratio of mu receptor to delta receptor; format: protein assay
Chain of Opioid receptors; mu & delta (Rattus norvegicus) (P33533 whole entry, looked up): as the sequence (P33533 whole entry) above
Chain of Opioid receptors; mu & delta (Rattus norvegicus) (P33535 whole entry, looked up): as the sequence (P33535 whole entry) above

Mu-type opioid receptor [6] = target: T1, Mu-type opioid receptor; assay: Binding affinity at Opioid receptor mu 1 by displacement of [3H]DAMGO at 1.4 to 3.0 nM in rat brain membrane; format: cell membranes
How it was run: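 Rat brain membranes freshly homogenised in ice-cold 10 mM Tris-HCl pH 7.0, centrifuged twice at 30000g, then resuspended in 50 mM Tris-HCl pH 7.4. […] Nonspecific binding was defined with 20 µM levallorphan. Two experiments were pooled and fitted by logistic regression, with Ki = IC50/(1+[L]/Kd).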

[7] = target: Delta-type opioid receptor (Mus musculus) (UniProt P32300); assay: Agonist activity by the maximum response towards opioid receptor delta 1 induced contractions in mouse vas deferens (MVD) smooth muscle contraction assays; format: functional, tissue-based
Chain of Delta-type opioid receptor (Mus musculus) (P32300 whole entry): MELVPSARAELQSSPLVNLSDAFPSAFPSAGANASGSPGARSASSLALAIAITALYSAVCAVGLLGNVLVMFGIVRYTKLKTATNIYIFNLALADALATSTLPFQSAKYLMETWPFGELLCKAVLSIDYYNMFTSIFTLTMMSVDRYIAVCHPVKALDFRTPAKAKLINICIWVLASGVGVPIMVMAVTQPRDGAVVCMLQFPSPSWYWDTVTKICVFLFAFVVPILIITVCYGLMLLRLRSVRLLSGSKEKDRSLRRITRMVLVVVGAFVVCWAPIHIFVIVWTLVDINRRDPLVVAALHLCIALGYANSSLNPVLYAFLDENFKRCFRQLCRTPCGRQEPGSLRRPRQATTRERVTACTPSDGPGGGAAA
How it was run: (§1)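 Electrically stimulated MVD (male ICR mice, 25-40 g) and GPI longitudinal muscle myenteric plexus strips (male Hartley guinea pigs, 250-500 g). Baths held 37 °C oxygenated Krebs bicarbonate (Mg-free for MVD), tension 1 g GPI / 0.5 g MVD. Stimulation 0.1 Hz, 0.4 ms pulses (2 ms MVD), supramaximal voltage. […] IC50 from two to four tissues by nonlinear least squares.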

Mu-type opioid receptor [8] = target: T3, Mu-type opioid receptor (Cavia porcellus, UniProt P97266); assay: Agonistic activity towards Opioid receptor mu 1 was determined in [35S]GTP-gamma-S, binding assay in guinea pig caudate; g = not active as an agonist; format: functional
T3 sequence (P97266 whole entry): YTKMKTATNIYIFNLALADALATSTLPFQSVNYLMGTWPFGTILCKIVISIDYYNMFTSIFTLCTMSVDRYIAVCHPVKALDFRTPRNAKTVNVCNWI
How it was run: (§2)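 Guinea pig caudate membranes (10-20 µg protein) incubated 3 h at 22 °C in Tris-HCl pH 7.4 containing 100 mM NaCl, 10 mM MgCl2, 1 mM EDTA, 100 µM GDP and 0.05-0.1 nM [35S]GTP-γ-S, then filtered and counted. Nonspecific binding defined with 10 µM GTP-γ-S. Site isolation used CTAP, nor-BNI, NTI or TIPP. […] Three experiments pooled; logistic fit.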

[9] = target: T2, Kappa-type opioid receptor; assay: Agonistic activity towards Opioid receptor kappa 1 was determined in [35S]GTP-gamma-S, binding assay in guinea pig caudate; g = not active as an agonist; format: functional; how it was run: as §2
[10] = target: T2, Kappa-type opioid receptor; assay: Apparent binding affinity of compound was determined by antagonism towards Opioid receptor kappa 1 in [35S]GTP-gamma-S, binding assay in guinea pig caudate; format: functional
[11] = target: Mu-type opioid receptor (Cavia porcellus) (UniProt P97266); settings: Ileum, filed as agonist
Chain of Mu-type opioid receptor (Cavia porcellus) (P97266 whole entry): as above

Mus musculus [12] = species on record: Mus musculus; assay: Antinociceptive effect was determined by the ability to exhibit 80% reduction of naloxone induced sensitivity; No; format: functional, organism-based
[13] = target: Delta-type opioid receptor (Mus musculus) (UniProt P32300); settings: Vas deferens; filed as agonist
Mu-type opioid receptor [14] = target: T3, Mu-type opioid receptor; assay: Apparent binding affinity of compound was determined by antagonism towards Opioid receptor mu 1 in [35S]GTP-gamma-S, binding assay in guinea pig caudate; format: functional
Mu-type opioid receptor [15] = target: T3, Mu-type opioid receptor; assay: Agonistic activity towards Opioid receptor mu 1 was determined in [35S]GTP-gamma-S, binding assay in guinea pig caudate; format: functional; settings: read-out: EC50; how it was run: as §2
Mu-type opioid receptor [16] = target: T3, Mu-type opioid receptor; assay: Inhibitory concentration for inhibition of Opioid receptor mu 1 induced contractions in guinea pig ileum (GPI) smooth muscle assays; format: functional, tissue-based
How it was run: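 Electrically stimulated MVD (male ICR mice, 25-40 g) and GPI longitudinal muscle myenteric plexus strips (male Hartley guinea pigs, 250-500 g). Baths held 37 °C oxygenated Krebs bicarbonate (Mg-free for MVD), tension 1 g GPI / 0.5 g MVD. Stimulation 0.1 Hz, 0.4 ms pulses (2 ms MVD), supramaximal voltage. IC50 from two to four tissues by nonlinear least squares.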

Mus musculus [17] = species on record: Mus musculus; assay: Antinociceptive effect was determined at 100 nM in mouse; format: functional
Cavia porcellus [18] = species on record: Cavia porcellus; settings: Ileum, filed as agonist
[19] = target: T2, Kappa-type opioid receptor; assay: Inhibitory concentration required for 50% inhibition of antagonism towards Opioid receptor kappa 1 in [35S]GTP-gamma-S, binding assay in guinea pig caudate; format: functional
[20] = target: T2, Kappa-type opioid receptor; assay: Agonistic activity towards Opioid receptor kappa 1 was determined in [35S]GTP-gamma-S, binding assay in guinea pig caudate; format: functional; how it was run: as §2
[21] = target: Delta-type opioid receptor (Mus musculus) (UniProt P32300); settings: Vas deferens; filed as agonist; remark: listed apart in the source
Mus musculus [22] = species on record: Mus musculus; assay: Antinociceptive effect was determined at 300 nM in mouse; format: functional
[23] = target: Delta-type opioid receptor (Mus musculus) (UniProt P32300); settings: Vas deferens
Mus musculus [24] = species on record: Mus musculus; assay: Antinociceptive effect was determined by the ability to exhibit 80% reduction of naloxone induced sensitivity; Partial; format: functional, organism-based
Mus musculus [25] = species on record: Mus musculus; assay: Antinociceptive effect was determined by the ability to exhibit 80% reduction of naloxone induced sensitivity; Yes; format: functional, organism-based
[26] = target: Delta-type opioid receptor (Mus musculus) (UniProt P32300); assay: Agonist activity by the max response towards opioid receptor delta 1 induced contractions in mouse vas deferens (MVD) smooth muscle contraction assays; format: functional, tissue-based; how it was run: as §1
Mus musculus [27] = assay: Analgesic activity was calculated at time of peak drug effect when administered (icv) in mouse warm-water tail withdrawal assay; format: functional
How it was run: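 Male ICR mice dosed icv (5 µL; water or 100% DMSO) under light ether anaesthesia. 55 °C warm-water tail withdrawal read at 10-180 min, cutoff 10 s. %MPE = 100 × (test − control)/(cutoff − control). A50 and 95% CI taken at peak effect by linear regression.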

[28] = target: Mu-type opioid receptor (Cavia porcellus) (UniProt P97266); settings: Ileum

Row | SMILES | Ki [2] [nM] | Ratio (Cavia porcellus [3]) | Ki [4] [nM] | Ratio [5] | Response [7] | EC50 [9] | Ki (Mu-type opioid receptor [14]) [nM] | IC50 (Mu-type opioid receptor [16]) [nM] | other results
1 | C=CCN1C[C@H](C)N([C@H](c2ccc(C(=O)N(CC)CC)cc2)c2cccc(OC)c2)C[C@H]1C [SNC-80] | 8760 |  |  |  |  |  |  |  | Ki (Mu-type opioid receptor [1]): 8070 nM
2 | COc1ccc2c3c1O[C@H]1c4ncc(-c5ccccc5)cc4C[C@@]4(O)[C@@H](C2)N(C)CC[C@]314 | > 10000 | > 294 | 34 | 26 |  |  |  |  | Ki (Mu-type opioid receptor [6]): 894 nM
3 | Oc1ccc2c3c1O[C@H]1c4ncccc4C[C@@]4(O)[C@@H](C2)N(CC2CC2)CC[C@]314 |  | 11 |  | 1.9 | 0% |  |  |  | 
4 | Oc1ccc2c3c1O[C@H]1c4[nH]c5ccccc5c4C[C@@]4(O)[C@@H](C2)N(CC2CC2)CC[C@]314 [NALTRINDOLE] | 75 |  | 1.6 |  | 16% and 18% | Not Active |  |  | EC50 (Mu-type opioid receptor [8]): Not Active
5 | CN1CC[C@]23c4c5ccc(O)c4O[C@H]2c2ncc(-c4ccccc4)cc2C[C@@]3(O)[C@H]1C5 |  | 124 |  | 9 |  | Not Active | > 1000 | 211 | Ki [10]: > 1000 nM; Ke [11]: Agonist; Activity (Mus musculus [12]): inactive; Ke [13]: Agonist; EC50 (Mu-type opioid receptor [15]): 660 nM; Activity (Mus musculus [17]): 64%
6 | CN1CC[C@]23c4c5ccc(O)c4O[C@H]2c2ncc(-c4ccc(Cl)c(Cl)c4)cc2C[C@H]3[C@H]1C5 |  | 75 |  | 25 |  |  | > 1000 | 447 | Ke (Cavia porcellus [18]): Agonist; Ki [19]: 4770 nM; EC50 (Mu-type opioid receptor [8]; read-out: EC50): 1310 nM; EC50 [20]: Not Active; Ke [21]: Agonist; Activity (Mus musculus [17]): 44%
7 | CN1CC[C@]23c4c5ccc(O)c4O[C@H]2c2ncc(-c4ccc(Cl)cc4)cc2C[C@@]3(O)[C@H]1C5 |  | 120 | 3.9 | 59 | 58% | Not Active |  |  | EC50 (Mu-type opioid receptor [8]): Not Active; Ke [11]: Agonist; Activity (Mus musculus [22]): 43%; Ke [23]: 38.2; Activity (Mus musculus [24]): Weak activity
8 | CN1CC[C@]23c4c5ccc(O)c4O[C@H]2c2ncccc2C[C@@]3(O)[C@H]1C5 |  | 15 |  | 0.4 |  | Not Active | > 1000 | 523 | Ki [10]: > 1000 nM; Activity (Mus musculus [25]): Active; Response [26]: 49%; A50 (Mus musculus [27]): 67.1 nM; EC50 (Mu-type opioid receptor [15]): 3000 nM
9 | Oc1ccc2c3c1O[C@H]1c4ncc(-c5ccccc5)cc4C[C@@]4(O)[C@@H](C2)N(CC2CC2)CC[C@]314 |  | 20 |  | 16 | 4.7% |  |  |  | Ke [28]: 43 nM; Ke [23]: 3.7 nM
10 | CN1CC[C@]23c4c5ccc(O)c4O[C@H]2c2ncc(-c4ccc(Br)cc4)cc2C[C@@]3(O)[C@H]1C5 | 432 | 108 | 4 | 49 |  |  |  |  | Ki (Mu-type opioid receptor [1]): 196 nM
